The values that follow come from ChEMBL document CHEMBL4513216, “Probing the Open Global Health Chemical Diversity Library for Multistage-Active Starting Points for Next-Generation Antimalarials” (ACS Infect Dis, 2020).

This series can be described thus: Toxicity liver stage against HepG2, at 10uM. The class given is cell-based. Also on record: test concentration 10 uM, cell line HepG2-A16-CD81EGFP. Particulars: human, HepG2-A16-CD81EGFP cells; read-out: INHIBITION
In short, it runs like this:
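Uninfected HepG2-A16-CD81EGFP cells, 3 × 10^3 per well, 1536-well, plated on prespotted compound at 10 μM final, parasite-free screening media added to match infected plates; puromycin 10 μM positive, DMSO 0.5% negative; run in parallel with 48 h PbLuc assay at 37 °C, 5% CO2; viability by CellTiter-Glo luminescence, normalized to controls.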
With `O=C1NC(c2ccccc2)=N[C@@]12CC[C@@H]1CN(Cc3ccco3)C[C@@H]12`, the cytotoxicity at 10 µM was -4.34%.
Turning to `CCc1cnc(N2CCc3ncnc(N4CCN(C)CC4)c3CC2)nc1`, the cytotoxicity at 10 µM was -1.13%.
In the case of `Cc1ccc(C2CCCCCN2Cc2cn(C)nc2C)s1` (stereo unspecified), the cytotoxicity at 10 µM is -6.47%.
The value for `Cn1c(=O)c2c(c3ccccc31)OC(C)(C)CC2` was 17.8%; that for `COc1ccc2oc(C(C)NC(=O)NC3CCN(C)CC3)c(C)c2c1` (stereo unspecified) was 2.62%; that for `N#CCc1ccc(OCC(=O)NS(=O)(=O)c2ccc(Br)s2)cc1` was -5.46%.
Turning to `Cc1nc(CNC(=O)NCC(F)(F)F)oc1C`, the cytotoxicity at 10 µM was -1.72%.
In the case of `O=S1(=O)CCC(CNS(=O)(=O)N2CCc3ccccc3C2)C1` (stereo unspecified), the cytotoxicity at 10 µM is -10.7%.
As to `CC(C)c1noc(CCCC(=O)NC(C)c2nnc3n2CCC3)n1` (stereo unspecified), the cytotoxicity at 10 µM turned out to be 9.96%.
For `CC(C)COCCC(=O)Nc1cc(-n2nnnc2C2CC2)ccc1F`, the cytotoxicity at 10 µM is 7.57%.
The value for `COCc1cncc2c1CCN(C(=O)c1cccc(C#N)c1)C2` was -98.2%; that for `CS(=O)(=O)N1C[C@@H]2OCC(=O)N(CC3CC3)[C@@H]2C1` was -13.8%; that for `COC[C@H]1CCC[C@]12CN(Cc1cccc(C)n1)CCO2` was 2.23%.
Under `O=C(c1cnccn1)N1CCN(Cc2ccncc2)c2ncccc2C1` stands -2.72%.
As to `CCOC(=O)c1n[nH]cc1-c1cncn1CCn1nc(C)c(C)c1C`, the cytotoxicity at 10 µM is -35.3%.
As to `Cc1nc(CN2CCC3(CCN(Cc4cnn(C)c4)C3)C2=O)cs1` (stereo unspecified), the cytotoxicity at 10 µM worked out at 6.81%.
Under `COc1ccccc1OCC(=O)Nc1ncccc1C` stands 0.464%.
The value for `CC(NC(=O)NCCCn1cccn1)c1ccc2c(c1)OCCCO2` (stereo unspecified) was -9.13%.
Turning to `COc1coc(CN2CCCC3(CCC(=O)N(C4CC4)C3)C2)cc1=O` (stereo unspecified), the cytotoxicity at 10 µM is -39.9%.
The value for `CN(C)Cc1nn(C)c2c1CN(C(=O)Nc1cccc(F)c1)C2` was 4.23%.
As for `Cn1cc(CCNC(=O)N2CCCC(Cc3nccn3C)C2)cn1` (stereo unspecified), the cytotoxicity at 10 µM is -4.52%.
The value for `CCc1csc(CNC(=O)C(CC)n2cccn2)n1` (stereo unspecified) was -0.651%.
Under `CCN(Cc1ccc2c(c1)OCO2)C(=O)Cn1cccnc1=O` stands -2.27%.
Consider `CN1CCCC[C@@H]2[C@H]1[C@@H](c1ccccc1)CCN2C(=O)c1cccnc1`, for which the cytotoxicity at 10 µM was -21.2%.
The value for `CSCC1CCN(c2nc(N)ncc2C)CC1` was -5.2%; that for `CC(=O)N1CCC(C(=O)N(C)[C@@H]2CCC[C@@H](N3CCCC3)[C@@H]2O)CC1` was -0.156%.
The value for `CC(C)(C)c1c[nH]c([C@@H]2COCCN2C2CCNCC2)n1` was 6.07%.
In the case of `O=C(NCCN1CCCCC1)c1nc2ccccc2c(=O)[nH]1`, the cytotoxicity at 10 µM is 10.5%.
The value for `Cc1ccc(CN2CCc3nnc(CN4CCCC4=O)n3CC2)o1` was -4.28%; that for `NC(=O)CN1CCC(c2cncc(-c3cccc(Cl)c3)n2)CC1` was -26.4%; that for `O=c1ccc2c(n1Cc1ccncc1)CCN(C1CCOC1)CC2` (stereo unspecified) was -1.31%.
The value for `O=C(NCCOc1ccccc1)NCC(O)c1cccs1` (stereo unspecified) was -7.83%; that for `Cc1noc(CNC(=O)[C@@H](C)NC(=O)OC(C)(C)C)n1` was 4.91%; that for `Fc1ccc(CNc2ccccc2Cn2cncn2)cc1` was -0.719%.
Turning to `CC(C)CCNC(=O)c1cccnc1Oc1cccnc1`, the cytotoxicity at 10 µM was -0.379%.
As to `CCOCCN(C)C(c1cccnc1)c1ccc(F)cc1F` (stereo unspecified), the cytotoxicity at 10 µM came to 5.64%.
The value for `CCC(NC(=O)C1CCN(C(=O)C2CC2)CC1)c1cn2cccnc2n1` (stereo unspecified) was 0.0482%.
Regarding `O=C(C1CCOC1)N1C[C@H]2CN(Cc3nccs3)C[C@H]2C1` (stereo partly specified), the cytotoxicity at 10 µM is 5.04%.
Under `Cc1cccc(CNC(C)c2ccc(OCC(=O)NC3CC3)cc2)c1` (stereo unspecified) stands -10%.
`CC(NC(=O)Nc1nnc(-c2ccccn2)s1)C(=O)OC(C)(C)C` (stereo unspecified): the cytotoxicity at 10 µM was -6.87%.
Take `Cn1cncc1-c1nnc([C@H]2CCN(Cc3ccc(F)c(F)c3)C2)o1`: the cytotoxicity at 10 µM was 3.04%.
Under `Cc1cnc(CNC2CCc3nc(C(C)C)nn3C2)cn1` (stereo unspecified) stands 4.93%.
As to `CNC(=O)NC(=O)CN(C)C(c1cccnc1)c1ccc(F)cc1F` (stereo unspecified), the cytotoxicity at 10 µM came to 5.3%.
Take `CN(Cc1ccco1)C(=O)CN1CCN(C)c2ccccc2C1`: the cytotoxicity at 10 µM is -7.2%.
As for `O=C(c1ccncc1F)N1CCc2ncnc(C3CC3)c2CC1`, the cytotoxicity at 10 µM was -78.4%.
With `CCCNC(=O)C1(CC2CC(c3ccccc3OC)=NO2)CCOCC1` (stereo unspecified), the cytotoxicity at 10 µM is 21.8%.
The value for `O=C(N[C@@H]1CCN(c2ncc(Cl)cc2Cl)C[C@H]1O)c1cnccn1` was -8.92%; that for `Cc1cc(OCC(=O)N2CCCC(c3nccs3)C2)no1` (stereo unspecified) was 0.953%.
Take `CC(C)c1ncc(CN2CCCC2c2[nH]ncc2C(=O)N(C)C)cn1` (stereo unspecified): the cytotoxicity at 10 µM amounted to 0.974%.
Under `O=C1CC(C(=O)O)C2(CCN(C(=O)NCc3ccc(Cl)cc3)CC2)N1` (stereo unspecified) stands 7.66%; under `CCc1ncc(CNC2CC(=O)N(CCc3cccc(Cl)c3)C2)cn1` (stereo unspecified), -3.62%.
For the molecule `Cn1ccnc1COc1ccc(NC(=O)C2CCCO2)cc1` (stereo unspecified), the cytotoxicity at 10 µM is -14.9%.
With `CCCc1cc(C(=O)NCCn2nc3ccccn3c2=O)[nH]n1`, the cytotoxicity at 10 µM is -3.56%.
Under `CN(C)c1nc2cn(C3CC(C)(C)NC(C)(C)C3)c(=O)c-2c[nH]1` stands 6.39%.
In the case of `CN(C1CCCCC1)S(=O)(=O)NC1CCN(c2ncccn2)CC1`, the cytotoxicity at 10 µM came out at 6.99%.
For `C=c1ncsc1=C1NN=C(C2CCCN2C(=O)c2ccn(CC)n2)O1` (stereo unspecified), the cytotoxicity at 10 µM was -7.82%.
Regarding `COC(C)(C)C(=O)NCC1CCN(Cc2cc3ccccc3[nH]2)C1` (stereo unspecified), the cytotoxicity at 10 µM stood at 5.85%.
Under `CCC[C@H]1CN(S(C)(=O)=O)C[C@@H]1NC(=O)c1ccc(COC)cc1` stands 1.1%.
On to `Cc1nnsc1CN1C[C@H]2CC[C@@H](C1)N(Cc1c(C)noc1C)C2=O`, for which the cytotoxicity at 10 µM is -4.56%.
In the case of `O=C(CCc1ccsc1)NCC1CCN(Cc2cccs2)CC1`, the cytotoxicity at 10 µM is 12.9%.
Regarding `CCn1ncnc1C(C)NC(=O)Cc1cc2c(cc1Cl)OCCO2` (stereo unspecified), the cytotoxicity at 10 µM was -6.38%.
The value for `CCOCCCC(=O)Nc1[nH]nc(-c2ccncc2)c1C` was 7.98%; that for `COc1cn(CC(=O)N2CCN(c3ccc(Cl)cc3)CC2)c(C)cc1=O` was 1.82%; that for `CN(Cc1ccsc1)C(=O)c1cc2c([nH]c1=O)CCC2` was -12.4%.
The value for `CC(C)Oc1cccc(CNC(=O)NC(C)(C(=O)O)c2ccco2)c1` (stereo unspecified) was -2.77%; that for `CC(C)C(=O)N1CCOC2(COCCN(c3ncccn3)C2)C1` (stereo unspecified) was -114%.
On to `CC(=O)NCCNC(=O)c1cnc(C(C)(C)C)s1`, for which the cytotoxicity at 10 µM was -2.17%.
As for `O=C(NC1CCS(=O)(=O)c2ccccc21)c1cccs1` (stereo unspecified), the cytotoxicity at 10 µM was -0.0399%.
For the molecule `COc1ncnc2c1CCN(c1cccc(F)c1)CC2`, the cytotoxicity at 10 µM was 10.7%.
On to `Cc1oc2nc[nH]c(=O)c2c1C(=O)N1CCCC(n2cccn2)C1` (stereo unspecified), for which the cytotoxicity at 10 µM is -0.513%.
On to `Cc1n[nH]c(C)c1C1CCCN1C(=O)NCC(=O)NC(C)(C)C` (stereo unspecified), for which the cytotoxicity at 10 µM is -11.7%.
Regarding `Cn1cc(C(=O)NCc2ccc(N3CCCC3)nc2)ccc1=O`, the cytotoxicity at 10 µM was -3.72%.
Under `Cc1nc(CCNc2nc(N(C)C)nc3c2CCCC3)cc(=O)[nH]1` stands 6.86%.
Under `CN1CCC(c2cc(CCO)ncn2)C1` (stereo unspecified) stands 4.87%; under `Cc1cc(C)n(CC2CCCN2CC(=O)Nc2nnc(C)s2)n1` (stereo unspecified), 5.29%; under `O=C1NCCO[C@H]2CN(C(=O)CCc3ccccc3Cl)CC[C@@H]12`, 1.96%.
Consider `CN(C)[C@H]1CCCCN(Cc2ccccc2Cn2cccn2)C1`, for which the cytotoxicity at 10 µM is -130%.
For the molecule `CC(C)c1ncc2c(n1)CN(Cc1nc3c(F)cccc3[nH]1)CC2`, the cytotoxicity at 10 µM worked out at 1.09%.
Under `COc1cc(C)nc(N2CCN(C(C)c3nc(C4CC4)no3)CC2)n1` (stereo unspecified) stands 1.46%; under `CC(C#N)CSc1ccccc1NCC(=O)Nc1ccccc1` (stereo unspecified), 6.24%.
The value for `CC[C@H]1COCCN1C(=O)c1ccc(OC)c(N2CCOCC2)c1` was 3.89%; that for `O=C(NCCCNc1ccc(C(F)(F)F)cn1)c1ccc2c(c1)OCO2` was -8.51%; that for `O=C(NS(=O)(=O)c1ccc(F)c(F)c1)c1cscn1` was -5.64%.
Under `Cc1cnccc1CN(C)C(=O)C(C)(C)NC(=O)c1cccs1` stands 6.89%; under `CN1CCC(NC(=O)NCc2csc(Br)c2)CC1`, -8.92%; under `CNc1oc(-c2ccc(OC)c(S(=O)(=O)N3CCCCC3)c2)nc1C#N`, 10.4%.
As to `CCOC(=O)c1n[nH]cc1CN1CCOC(Cc2ccccc2)C1` (stereo unspecified), the cytotoxicity at 10 µM is -5.35%.
Regarding `Cc1cc(C)nc(NC(C)Cc2cnccn2)n1` (stereo unspecified), the cytotoxicity at 10 µM stood at 1.54%.
As for `Cn1c(C(=O)N2CCC(CC(N)=O)CC2)c(Cl)c2ccccc21`, the cytotoxicity at 10 µM is 18.7%.
As for `CCn1nc(CC(C)C)cc1C(=O)N1CCCC(C#N)C1` (stereo unspecified), the cytotoxicity at 10 µM is -8.2%.
With `CSc1nccc(N2CCC(NCCN3CCOCC3)CC2)n1`, the cytotoxicity at 10 µM is -49.5%.
For the molecule `COc1cccc(C(=O)N2CCN(CC(O)c3ccccc3)CC2)c1` (stereo unspecified), the cytotoxicity at 10 µM is -46.7%.
On to `Cc1cccc(CN2C[C@@H](F)[C@@H](OCc3nc4ccccc4[nH]3)C2)n1`, for which the cytotoxicity at 10 µM came out at 8.01%.
Under `CC(=O)N1CCOC(c2c(C(=O)NCCN(C)C)sc3ccccc23)C1` (stereo unspecified) stands -1.19%.
Take `Cn1cccc1C(=O)NCc1cnc2n1CCN(C(=O)c1ccoc1)C2`: the cytotoxicity at 10 µM came to 11.9%.
Take `NC(=O)CN1CCC(NC(=O)N2CCCC2c2ccsc2)CC1` (stereo unspecified): the cytotoxicity at 10 µM worked out at 1.91%.
